# Screens as filed in PubChem.
# UCH37 inh: blocks the human deubiquitinase UCH37 | Q9Y5K5 | purified proteasome/UCH37, Ub-AMC cleavage fluorescence | inhibition, % (concentration not given with the values) | 330,000 compounds, 0.33% hits;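 active = mean inhibition over replicate wells above about 20%, limit read from the data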;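 also: 0% = compound-free wells with enzyme and 100% = wells lacking proteasome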
# Target sequence (Q9Y5K5 whole entry, looked up): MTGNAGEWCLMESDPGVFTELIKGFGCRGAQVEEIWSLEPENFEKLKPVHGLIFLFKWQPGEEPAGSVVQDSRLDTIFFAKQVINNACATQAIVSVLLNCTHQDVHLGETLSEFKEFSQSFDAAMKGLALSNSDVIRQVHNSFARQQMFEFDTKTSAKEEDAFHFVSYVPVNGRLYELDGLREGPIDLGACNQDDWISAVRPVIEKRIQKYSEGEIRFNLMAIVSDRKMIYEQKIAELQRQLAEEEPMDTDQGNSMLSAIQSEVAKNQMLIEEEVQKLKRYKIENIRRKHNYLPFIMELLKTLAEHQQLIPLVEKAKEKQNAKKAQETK
#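 Reagent: Ub-AMC substrate; assay system: Proteasome-associated human UCH37 deubiquitinase; controls: no-proteasome and no-compound wells; read-out: % inhibition of Ub-AMC cleavage fluorescence; timing: 30 min preincubation with enzyme, 25 min cleavage at room temperature; signal: AMC fluorescence from Ub-AMC cleavage, excitation 355 nm, emission 460 nm; buffer or medium: Tris-HCl pH 7.4 plus ovalbumin, ATP-MgCl2, DTT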
# aDG glyco act: alpha-DG glycosylation activation; Pro5-aDG cells, alpha-DG glycosylation AlphaScreen (IIH6); 0% Pro5, 100% B10-LARGE cell signal; activation, % at 10 µM; 360,000 compounds, 0.22% hits;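 active = activation of at least 8% versus controls, or a plate z-score of at least 8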;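 also: Pro5 are CHO cells carrying HIG-tagged alpha-DG that lacks glycosylation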
# bovine MsrA act: bovine methionine sulfoxide reductase A activation. purified bovine MsrA, absorbance read-out. activation, % at 10.6 µM. 360,000 compounds, 0.3% hits. AID 602163; in the data active = activation above about 7.5%;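 also: 0% = vehicle and 100% = reference activator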
# Vif inh: blocks HIV Vif function; HEK293T cells, Vif self-association by quenched fluorescence, imaging, 24 h; inhibition, % at 7.49 µM; 340,000 compounds, 0.35% hits; in the data active = inhibition above about 50%, passing the limit was not always enough
# N-glyco inh: blocks N-linked glycosylation in D54 reporter cells; D54 ERlucT glycosylation luciferase reporter, 24 h; percent of 100 nM tunicamycin response; reporter increase, % at 12.5 µM; 360,000 compounds, 0.23% hits; AID 588692;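 active = mean luciferase reporter signal, scaled so untreated is 0 and the glycosylation-blocking control 100, at or above a set limit in every replicate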;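 also: luciferase carries N-glycosylation sites so blocking glycosylation raises the light; 0% = median of neutral control wells and 100% = median of 100 nM tunicamycin wells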
# MsrA inhibitor: inhibitors of bovine MsrA | purified bovine MsrA, absorbance read-out | 360,000 compounds, 0.75% hits | AID 651718 | inhibition, % at 15.5 µM; in the data active = inhibition above about 4.5%;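 also: 0% = vehicle wells with enzyme and 100% = reference inhibitor wells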
# MsrA act confirm: bovine methionine sulfoxide reductase A activation confirmed | shares compounds with bovine MsrA act | purified bovine MsrA, absorbance read-out | activation, % at 10.6 µM | 1,000 compounds, 12% hits; in the data active = activation above about 4%;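 also: enzyme coupled to thioredoxin and thioredoxin reductase with NADPH; 0% = vehicle wells and 100% = reference activator wells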
# An asterisk follows results filed as active; x = not tested or not shown; ! = a repeat was not active. Rows were chosen to be rich in hits. Some 1.9% of all compounds tested hit in one or more screens of this group.
SMILES,UCH37 inh,aDG glyco act,bovine MsrA act,Vif inh,N-glyco inh,MsrA inhibitor,MsrA act confirm
N#Cc1ccccc1CSc1nnc(-c2ccncc2)o1,7,0,-8,-2,-2,x,x
COc1ccccc1C=NNc1cc(N(C)C)nc(N(C)C)n1,2,x,x,x,x,x,x
COc1ccc(C)cc1S(=O)(=O)Nc1cccc(SC)c1,-3,0,8.8*,-14,-5,0,-2
CS(=O)(=O)c1ccc2nc(NC(=O)c3ccc(Cl)cc3)sc2c1,x,0,-4,-2,-3,0,x
CCc1ccc(NC(=O)CSc2nnc(COc3ccc4c(c3)CCCC4)o2)cc1,2,0,11*,3,-2,0,-2
COc1ccc(C=NNC(=S)NC2CCS(=O)(=O)C2)cc1 (configuration not stated),8,x,x,x,x,x,x
O=c1cc(-c2cc3ccccc3o2)c2cc(O)ccc2o1,1,0,-5,1,-5,x,x
Cc1ccc(/C=N/Nc2nncn2N)cc1,x,0,8.5*,-3,2,0,-1
CC(=O)c1c(C)n(-c2ccc(Cl)cc2)c2ccc(O)cc12,3,0,7.8*,-13,-4,-1,0
COc1cc(NC(=O)COC(=O)CON=C(C)c2ccc3c(c2)OCO3)cc(OC)c1,0,x,x,x,x,x,x
CC(=NNC(=O)CCc1c[nH]c2ccccc12)c1ccc([N+](=O)[O-])cc1,2,x,x,x,x,x,x
CC1CCCN(C2=C(NS(=O)(=O)c3ccc(Br)cc3)C(=O)c3ccccc3C2=O)C1 (configuration not stated),x,0,8.9*,-2,7,2,1
CCOC(=O)c1[nH]c2ccc(OC)cc2c1NS(=O)(=O)c1ccc(OC)cc1OC,-9,0,9.7*,-2,-3,0,-2
COc1ccc2c(c1)C1(Nc3ccccc3-c3nc4ccccc4n31)C(=O)N2 (configuration not stated),0,0,8.7*,-20,0,0,0
COCCCn1c(=O)c2ccccc2n2c(=S)[nH]nc12,0,0,9.8*,2,0,-1,5.4*
O=C(/C=C\c1ccccc1)Nc1nccs1,-19,0,-1,x,x,1,x
C=C(C)CNC(=S)NN=Cc1ccc(N2CCOCC2)cc1,-198,x,x,x,x,x,x
COc1cc(/C=C2\SC(=S)N(N3CCOCC3)C2=O)ccc1O,x,0,-9,-3,1,-1,x
O=C(NNC1=Nc2ccccc2SC1)c1ccc(F)cc1,1,0,7.7*,-8,17,-2,-2
COCCCNC(=O)C(=O)NN=Cc1cc2c(cc1Br)OCO2,10,x,x,x,x,x,x
Cc1cnc(C(=O)OCC(=O)Nc2cccc3ccccc23)cn1,-3,0,13*,-2,0,-2,-1
O=C1C(O)=CC(=C(c2ccccc2)c2ccccc2)c2ccccc21,5,0,9.8*,10,9,0,2
CC(C)c1ncc(C(O)c2cccc3ccccc23)n1C (configuration not stated),0,0,13*,6,0,-1,-3
CCC(=O)NC1=C(NC(C)c2ccccc2)C(=O)c2ccccc2C1=O (configuration not stated),3,2,11*,-1,6,0,-1
Cn1c(N)c(S(=O)(=O)NCc2ccc(Cl)cc2)c(=O)n(C)c1=O,0,0,8.9*,8,0,0,-3
SMILES,UCH37 inh,aDG glyco act,bovine MsrA act,Vif inh,N-glyco inh,MsrA inhibitor,MsrA act confirm
CC(=NNC(=O)c1ccn(C)n1)c1cccc(NC(=O)c2ccc(C)s2)c1,-1,x,x,x,x,x,x
O=C1CSC(=S)N1N=Cc1cccnc1,10,x,x,x,x,x,x
CC1(C)CC(=O)C2=C(C1)N(CC1CCCO1)C(=O)NC2(C(F)(F)F)C(F)(F)F (configuration not stated),3,0,11*,x,2,0,-1
N=C1/C(=C\c2ccc(SCc3ccccc3)o2)C(=O)N=C2SC(CC(=O)N3CCOCC3)=NN12,11,0,-5,19,1,4,x
N#Cc1ccccc1OCCCN1CCC(C(O)(c2ccccc2)c2ccccc2)CC1,x,1,8.3*,x,x,-1,-2
CCOC(=O)C(C#N)=NNc1ccccc1C(=O)O,15,x,x,x,x,x,x
c1ccc(-n2cnc3cc(NCc4ccco4)ccc32)cc1,-6,0,9.5*,2,15,0,1
COc1cccc(/C=N/NC(=O)c2cc3c(OC)cccc3[nH]2)c1O,x,1,-3,4,-8,1,x
COc1cc(NC(=O)c2cccs2)c(C(=O)OCC(=O)NC(=O)NCc2ccccc2)cc1OC,-36,0,7.9*,-3,3,2,-3
S=c1ncc2[nH]c(=S)[nH]c2[nH]1,9,0,7.9*,-1,1,x,6.2*
CCN(CC)c1ccc2nc3ccccc3[n+](CC)c2c1,x,0,34*,-1,-6,x,19*
CCOC(=O)C=c1sc(=Cc2ccc(C#N)cc2)c(=O)n1CC(=O)Nc1cccc(C)c1C,-3,x,x,x,x,x,x
Cc1ccc(-c2nnc(SCC(=O)NN=Cc3ccccc3C(=O)O)n2-c2ccc(C)cc2)cc1,2,x,x,x,x,x,x
COc1ccccc1C=NNC(=O)c1ccccc1NS(=O)(=O)c1ccc(C)cc1,-5,x,x,x,x,x,x
CCc1ccc2c(c1)c1nc(C)sc1n2CC,-6,0,26*,-3,-1,0,-4
COc1ccc(/C=C(/NC(=O)c2ccccc2)C(=O)NCc2ccncc2)cc1,2,2,-12,6,0,3,x
Cc1cc(C)nc(NC2=NCC(=O)N2c2ccccc2)n1,0,0,-6,29,3,2,x
CCCNC(=O)Cn1nc(C)n2c(cc3cc(F)ccc32)c1=O,1,0,-2,-1,-1,1,x
O=C(CCCN=C1NS(=O)(=O)c2ccccc21)OCc1ccccc1,0,1,8.8*,x,-2,-1,-2
Cc1cccc(N2CCN(S(=O)(=O)c3ccc(-c4coc(C)n4)cc3)CC2C)c1 (configuration not stated),1,0,7.7*,-5,1,0,-1
CC(=NNC(=O)c1cccnc1)c1ccc(-n2ccnc2)cc1,1,x,x,x,x,x,x
CCOC(=O)c1cnc(Nc2nc3ccccc3o2)nc1C,1,0,-1,0,-22,1,x
CCOc1ccc(-c2nnc(-c3cccnc3)o2)cc1OCC,-7,0,9.2*,6,6,2,1
Cc1nc2c3cc(F)ccc3n(Cc3ccc(F)cc3)c2s1,-1,0,-7,-4,23,1,x
COc1ccccc1-[n+]1c(C)cc(/C=C2\Sc3ccccc3N2C)cc1C,20*,1,8.2*,x,-18,-1,-3
